Source: PubChem
Compounds with a hit are over-represented: about 3.5% of the library has one in this group of screens.
MrgX1 antagonist: blocks BAM8-22 activation of human MrgX1 receptor; MRGX1-HEK293 calcium flux, Fluo-4, BAM8-22 antagonism; active compounds read low; Q96LB2; B-score at 10 µM; 310,000 tested, 1.3% active; AID 588676;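 active means calcium-response B-score plate-corrected more than 3 library SD below zero, starting fluorescence within 5 deviations, no agonist response on first addition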;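 further: peak minus trough fluorescence over baseline after final BAM8-22 challenge near maximal dose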
Target sequence (Q96LB2 whole entry, looked up): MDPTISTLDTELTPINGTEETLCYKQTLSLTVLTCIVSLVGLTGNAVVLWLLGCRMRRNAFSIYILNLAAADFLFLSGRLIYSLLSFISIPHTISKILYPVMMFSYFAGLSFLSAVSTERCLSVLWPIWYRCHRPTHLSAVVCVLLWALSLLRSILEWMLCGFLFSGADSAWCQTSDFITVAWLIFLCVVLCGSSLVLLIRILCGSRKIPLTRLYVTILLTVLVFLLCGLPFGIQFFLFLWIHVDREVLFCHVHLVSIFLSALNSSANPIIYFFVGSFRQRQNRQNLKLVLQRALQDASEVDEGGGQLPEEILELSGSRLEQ
MrgX1 ag: human MrgX1 receptor agonism, primary screen | MrgX1-HEK293 cells, Fluo-4 calcium fluorescence, agonist mode; active compounds read high | 310,000 tested, 0.44% active | B-score at 10 µM | AID 588627;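 active means calcium response B-score plate-corrected fluorescence ratio at least 3 library SD, with starting fluorescence B-score inside 5 SD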
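times = overnight plating, then 30 min 37 °C plus 30 min room-temperature dye loading | assay system = stable human MrgX1 HEK293 cell line | input = fifteen thousand cells per well | signal = kinetic calcium dye fluorescence, Fluo-4 NW | dosing = compound delivered in addition one of three | read-out = B-scored fluorescence response ratio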
RGS4 block: inhibitors of human RGS4; P49798; HEK293 M3R/RGS4 inducible, Fluo-4 calcium flux; active compounds read high; triggered by carbachol at its EC20; B-score at 10 µM; 310,000 tested, 0.45% active;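 active means B-score, a plate-corrected calcium signal, over three deviations above library mean, with baseline fluorescence within five deviations of library mean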;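 further: RGS4 expression induced by doxycycline in cells with stable M3 receptor; B-score is computed from the integrated fluorescence ratio over baseline after carbachol; higher B-score means a larger calcium signal and so more RGS4 inhibition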
Target sequence (P49798 whole entry, looked up): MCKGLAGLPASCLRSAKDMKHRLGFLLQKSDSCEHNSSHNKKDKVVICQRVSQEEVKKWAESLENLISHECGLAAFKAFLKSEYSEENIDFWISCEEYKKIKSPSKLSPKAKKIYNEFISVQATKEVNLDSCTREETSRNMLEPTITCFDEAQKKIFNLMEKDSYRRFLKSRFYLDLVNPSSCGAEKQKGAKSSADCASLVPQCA
RGS4 act: potentiators or activators of RGS4. HEK293 M3R/inducible RGS4, carbachol calcium flux Fluo4; active compounds read low. B-score at 10 µM. 310,000 tested, 0.92% active;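 active means B-score of the integrated calcium signal more than 4 SD below the library mean, with starting fluorescence not abnormally high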;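 further: negative B-score means reduced calcium response which marks RGS4 activation or potentiation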
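test system = M3R-expressing HEK293 line, RGS4 induced by doxycycline | probe or stimulus = carbachol at ECmax as muscarinic agonist stimulus | timing = dye loading 30 min 37 °C, buffer rest 30 min RT | signal = calcium dye Fluo4 fluorescence | evaluation = B score from integrated fluorescence ratio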
MrgX1 PAM: human MrgX1 positive allosteric modulation, primary screen | Q96LB2 | MrgX1-HEK293, Fluo-4 calcium flux, FDSS; active compounds read high | B-score at 10 µM | 310,000 tested, 0.63% active;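 active means plate-corrected calcium response at least 3 library SD above typical, normal starting fluorescence, not activating the receptor alone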;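 further: compound read alongside a low EC10 to EC30 dose of BAM8-22 agonist; peak minus trough fluorescence over baseline measured at the second addition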
MrgX1 ag confirm: confirmation of human MrgX1 receptor agonists | 600 tested, 78% active | activation, % at 10 µM | shares compounds with MrgX1 ag | MrgX1-HEK293, Fluo-4 calcium fluorescence, FDSS;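 active means calcium signal rise, corrected for plate position, at least 3 library SD high, with starting brightness within 5 such deviations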; further: reference of the scale not given here
HEK293 Ca flux: activity in parental HEK293 cells lacking MrgX1; 4,000 tested, 2% active; fluorescence ratio F(max-min)/F0 at 10 µM; Fluo-4 calcium fluorescence, FDSS; shares compounds with MrgX1 antagonist;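 active means duplicate-averaged calcium fluorescence ratio at least three times the standard deviation of buffer wells, a nonspecific response in parental cells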
HEK293 Ca counter: MrgX1 allosteric activator counter-screen hit in parental HEK293 cells; shares compounds with MrgX1 antagonist; parental HEK293 calcium flux, Fluo-4 fluorescence ratio; active compounds read high; fluorescence ratio F(max-min)/F0 at 10 µM; 4,000 tested, 0.4% active; AID 624114;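 active means calcium fluorescence ratio, averaged over duplicates, at least 3 SD of the buffer-well ratio, meaning a nonspecific response in receptor-free cells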;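 further: untransfected parental HEK293 lacking MrgX1 used as counterscreen for MrgX1 allosteric activators; fluorescence change taken during the second addition on a kinetic imager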
HEK293 Ca cntr2: MrgX1 activator counter-screen hit in parental HEK293 cells; Fluo-4 calcium fluorescence (FDSS); active compounds read high; shares compounds with MrgX1 antagonist; 4,000 tested, 8.7% active; fluorescence ratio F(max-min)/F0 at 10 µM;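 active means calcium fluorescence ratio at least three times the spread of buffer wells, meaning a non-specific response in parental cells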
* hit, by the source's call; i = inactive; . = no result given.

SMILES | MrgX1 antagonist | MrgX1 ag | RGS4 block | RGS4 act | MrgX1 PAM | MrgX1 ag confirm | HEK293 Ca flux | HEK293 Ca counter | HEK293 Ca cntr2
Cc1ccc(S(=O)(=O)/N=C2/NC(=O)/C(=C\c3ccco3)S2)cc1 | i | i | . | . | i | . | . | . | .
COc1cc(C(=O)NC(=S)NNC(=O)[C@H]2C[C@@H]2c2ccccc2)cc(OC)c1OC | i | 96.4* | i | i | i | 385.8%* | i | i | 76.3*
Nc1nnn(CC(=O)N/N=C/c2cccc(Cl)c2)n1 | i | i | i | i | i | . | . | . | .
O=C(OCc1nnc(-c2ccccc2)o1)C1CC(=O)N(c2ccccc2)C1 (stereo unspecified) | i | i | i | i | i | . | . | . | .
Cc1[nH]nc(-c2ccc(O)cc2O)c1Oc1ccccc1 | i | 28.2* | i | i | i | 179.3%* | i | i | i
O=C(N/N=C/c1ccccc1Br)c1ccc(CSc2cccc3cccnc23)cc1 | i | i | i | i | i | . | . | . | .
CCn1c(CNC(=O)C2CCCCC2)cc2cc(C)ccc21 | i | i | i | i | i | . | . | . | .
Cc1cccc(N/C(N)=N/c2nc(C)cc(C)n2)c1 | i | 69* | i | i | i | 358.4%* | i | i | 75.8*
COC(=O)c1c(NC(=O)CN2C(=O)NC3(CCc4ccccc4C3)C2=O)sc2c1CCCCC2 (stereo unspecified) | i | 29.1* | i | i | i | 224.9%* | i | i | 75.2*
O=C(Nc1nnc(-c2ccc3c(c2)CCCC3)o1)c1ccccc1 | i | 27.5* | i | i | i | 140.0%* | i | i | 51.5*
CC(C)Cc1csc(NC(=O)c2ccc(Br)cc2)c1C(=O)O | i | 44.9* | i | i | i | i | i | i | i
O=C(CCCN1Cc2ccccc2C1)c1ccc(F)cc1 | i | 37.8* | i | i | i | 145.1%* | i | i | i
Cc1cc(N2CCN(c3ccccc3)CC2)nc(N)n1 | i | 42.9* | i | i | i | 252.5%* | i | i | i
CCOc1ccccc1N(CC(=O)N1CCCCCC1)S(=O)(=O)c1ccc(C)cc1 | i | 34.4* | i | i | i | 141.6%* | i | i | 50.2*
O=C(NCC1CCCO1)c1ccc(COc2ccccc2)o1 (stereo unspecified) | i | i | i | i | i | . | . | . | .
CC(C)(C)c1cc(C(c2cccnc2)N2CCN(CCO)CC2)cc(C(C)(C)C)c1O (stereo unspecified) | i | 31.5* | i | i | i | 262.6%* | i | i | 52.5*
O=C(Nc1cc([N+](=O)[O-])ccc1Cl)c1ccc2c(c1)OCO2 | i | i | i | i | i | . | . | . | .
CC(C)c1[nH]nc2c1C(c1ccco1)C(C#N)=C(N)O2 (stereo unspecified) | i | 27* | i | i | i | i | i | i | i
Cc1ccc(N/C(N)=N/c2nc(C)cc(C)n2)cc1 | i | 124* | i | i | i | 431.7%* | i | i | 97.2*
O=c1c2c(-c3ccccc3)csc2ncn1/N=C/c1cccc([N+](=O)[O-])c1O | i | 71.4* | i | i | i | 315.0%* | i | i | 76*
CCCC[N+](C)(C)CCC(=O)NC(C)(C)CS(=O)(=O)[O-] | i | i | i | i | i | . | . | . | .
Cc1ccc(S(=O)(=O)N2CCN(C)CC2)c2nsnc12 | i | i | i | i | i | . | . | . | .
COc1ccc(NC(=O)C2CCN(S(=O)(=O)c3cccc4nonc34)CC2)cc1 | i | i | i | i | i | . | . | . | .
Clc1cccc(Cl)c1C[n+]1ccc2ccccc2c1 | i | i | i | i | i | . | . | . | .
COC(=O)c1cn(NC(=O)/C=C/c2ccc(OC)c(OC)c2)c(=O)c2ccccc12 | i | i | i | i | i | . | . | . | .
SMILES | MrgX1 antagonist | MrgX1 ag | RGS4 block | RGS4 act | MrgX1 PAM | MrgX1 ag confirm | HEK293 Ca flux | HEK293 Ca counter | HEK293 Ca cntr2
CC(C)(C)OC(=O)Nc1ncnc2c1ncn2C1OC(CO)C2OC(C)(C)OC21 (stereo unspecified) | i | i | i | i | i | . | . | . | .
O=C(Nc1nnc(-c2ccc3c(c2)CCCC3)o1)c1ccccc1Cl | i | i | i | i | i | . | . | . | .
CCC1=NN2C(=N)/C(=C/c3cc(C)n(Cc4ccccc4)c3C)C(=O)N=C2S1 | i | i | i | i | i | . | . | . | .
COc1ccc(NC(=O)Cn2cnc3sc(C)c(S(=O)(=O)N4CCOCC4)c3c2=O)c(OC)c1 | i | i | i | i | i | . | . | . | .
O=C(CCN1CCC(c2ccccc2)C1)c1ccc2c(c1)OCCO2 (stereo unspecified) | i | 36.4* | i | i | i | i | i | i | i
COc1cccc(-c2nnc(NC(=O)c3cccc(F)c3)o2)c1 | i | 27.6* | i | i | i | 686.1%* | i | i | 107*
Cc1ccc(C(CNS(=O)(=O)c2cc(F)ccc2F)N2CCN(C)CC2)cc1 (stereo unspecified) | . | . | i | i | . | . | . | . | .
Cc1c(Br)c([N+](=O)[O-])nn1C(C)C(=O)NCc1cccs1 (stereo unspecified) | i | i | i | i | i | . | . | . | .
O=C(NCCc1ccc(F)cc1)c1ccc2c(=O)n3c(nc2c1)CCC3 | i | 31.5* | i | i | i | 217.4%* | i | i | 51.6*
NC(=O)Cn1c(=O)n(CC(=O)N2CCCCC2)c(=O)c2sccc21 | i | i | i | i | i | . | . | . | .
CC(C)(C)c1ccc(C(=O)NCC(=O)OCC(=O)c2ccc3c(c2)-c2ccccc2C3)cc1 | i | i | i | i | i | . | . | . | .
N=C(N)CCCOc1ccccc1-c1ccccc1 | i | 27.9* | i | i | i | 80.8%* | i | i | i
Cc1cc(NCc2ccccc2)nc2ccccc12 | i | 82.8* | i | i | i | 292.5%* | i | i | i
Cc1ccccc1-n1c(CSC(=N)N)nc2ccccc2c1=O | i | 42.9* | i | i | i | 220.8%* | i | i | i
O=C(Nc1nnc(-c2ccc(F)cc2)o1)c1cc(Cl)sc1Cl | i | 114* | i | i | i | 526.6%* | i | i | 100*
